From PubChem BioAssay
An excerpt weighted towards active compounds, which were near 3.5% of everything screened.
Cneo AK release = causes C. neoformans cell lysis; adenylate kinase release luminescence, 4 h; normalised: neutral wells 0, clomiphene wells 100; lysis activity, % at 15 µM; 0.2% of 360,000 active; AID 651654;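 active = mean lysis activity across replicates of at least 80%, whatever share of replicates individually reach that level; inactive = mean lysis activity below 80%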
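Material – log-phase Cryptococcus neoformans yeast cells · Input – 5 × 10^6 yeast cells/mL · Medium – fresh YPD growth medium · Doses – single compound concentration per well · Timing – static 4 h at 37 °C with compound, 1 h detection · Detection – adenylate kinase release luminescence · Read-out – signal increase indicating cell lysis · Control set – Clomiphene as positive lysis control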
ERAP1 HTS inh = ERAP1 (human) enzyme inhibition; recombinant ERAP1, Leu-AMC fluorescence, 60 min; inhibition, % at 10.7 µM; 0.15% of 340,000 active;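 active = mean replicate inhibition of at least 30%, or all replicates individually reaching that 30% level; inactive = mean below 30% and not every replicate reaching it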;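 also: 0% = neutral control wells and 100% = L-leucinethiol positive control wells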
Target sequence (Q9NZ08 whole entry, looked up): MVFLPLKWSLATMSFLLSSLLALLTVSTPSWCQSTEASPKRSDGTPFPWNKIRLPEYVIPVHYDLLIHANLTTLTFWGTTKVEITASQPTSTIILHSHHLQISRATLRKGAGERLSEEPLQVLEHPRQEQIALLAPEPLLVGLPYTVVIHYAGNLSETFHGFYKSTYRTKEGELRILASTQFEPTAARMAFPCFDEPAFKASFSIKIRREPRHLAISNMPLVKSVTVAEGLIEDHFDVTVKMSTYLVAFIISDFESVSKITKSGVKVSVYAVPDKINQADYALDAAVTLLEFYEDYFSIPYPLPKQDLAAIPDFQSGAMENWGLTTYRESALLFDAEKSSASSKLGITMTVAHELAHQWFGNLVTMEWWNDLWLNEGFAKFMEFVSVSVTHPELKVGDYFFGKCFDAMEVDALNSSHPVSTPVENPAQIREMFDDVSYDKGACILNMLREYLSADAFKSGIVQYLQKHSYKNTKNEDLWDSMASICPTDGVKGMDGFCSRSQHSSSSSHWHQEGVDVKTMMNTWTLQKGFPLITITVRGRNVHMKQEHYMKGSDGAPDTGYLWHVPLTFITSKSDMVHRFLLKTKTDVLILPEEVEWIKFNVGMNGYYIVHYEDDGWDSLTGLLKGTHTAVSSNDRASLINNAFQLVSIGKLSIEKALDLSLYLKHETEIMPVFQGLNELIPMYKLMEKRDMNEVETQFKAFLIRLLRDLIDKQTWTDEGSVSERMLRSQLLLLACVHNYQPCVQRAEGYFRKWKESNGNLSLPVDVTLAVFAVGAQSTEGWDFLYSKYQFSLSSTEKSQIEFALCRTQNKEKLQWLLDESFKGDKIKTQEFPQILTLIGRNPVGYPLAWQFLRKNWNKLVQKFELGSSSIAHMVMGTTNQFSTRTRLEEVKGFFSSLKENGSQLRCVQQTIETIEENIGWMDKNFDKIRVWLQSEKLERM
HIV Env fusion = HIV envelope-mediated fusion inhibition. HeLa-JRFL Env/CEM21 cell fusion, luciferase. inhibition, % at 12.3 µM. 1.1% of 360,000 active;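 active = mean replicate inhibition score of at least 50 and every replicate individually at or above 50; inconclusive = only one of the two criteria met; inactive = mean below 50 and not all replicates reaching 50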;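 also: 0% = plate neutral controls and 100% = maraviroc near 300 nM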
esBAF inh = inhibitors of esBAF chromatin remodeling in mouse ES cells | Bmi1-luciferase knock-in reporter, 24 h; 100% = twice the neutral-well signal | reporter increase, % at 12.5 µM | 2% of 350,000 active | AID 602393; in the data active = activation above about 40%; inconclusive = no clear call, values can overlap the other calls;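 also: 0% = median of the plate's neutral control wells and 100% = double that signal; a rise in the Bmi1 reporter signal indicates esBAF inhibition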
Wnt bcat act = activators of Wnt/beta-catenin signaling. Wnt/beta-catenin reporter cell assay, activator, plate reader. activation, % at 9.35 µM. 1.2% of 300,000 active; in the data active = activation above about 30%, passing the limit was not always enough; inconclusive = no clear call, values can overlap the other calls;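 also: 0% = neutral control wells and 100% = positive control wells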
MITF act = activators of MITF-driven TRPM1 promoter activity in SK-MEL-5 cells; SK-MEL-5 TRPM1-promoter luciferase, 24 h; % of positive control, neutral wells = 0; 0.75% of 300,000 active; AID 588334; activation, % at 12.5 µM;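 active = mean activation of at least 80% with every replicate also reaching 80%; inconclusive = mean reaches 80% but some replicate falls short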;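 also: 0% = neutral control wells and 100% = parthenolide positive control wells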
* marks the source's active call; other numbers are inactive results; ? = inconclusive; · = no result given; [ ] = dose if it differs, or a comment.

SMILES | Cneo AK release | ERAP1 HTS inh | HIV Env fusion | esBAF inh | Wnt bcat act | MITF act
CC(O)CNc1nc2ccccc2n1-c1ncnc2sc3c(c12)CCC3 (centres undefined) | -2 | · | 60* | 3 | -4 | -3
CC1=NN(c2ccccc2)C(=O)C1N=Nc1ccccc1 (centres undefined) | · | 10 | -35 | · | 57* | 22
COc1cccc(C(=O)O/N=C(\N)c2ccc([N+](=O)[O-])cc2)c1OC | -1 | · | · | 21 | · | 84*
Cc1ccc(NC(=O)c2ccccc2NC(=O)Cc2ccccc2)cc1 | · | · | 10 | · | 35* | 12
Cc1nc2c(-c3ccc(Cl)cc3)c(C)[nH]n2c(=O)c1Cc1ccccc1 | · | 4 | 57* | · | -14 | -40
CCOC(=O)c1c(C)oc2c1c(C=NCc1ccccn1)c(O)c1ccccc12 | · | 2 | · | · | 7 | -32
COc1ccc(CNC(=O)CCCn2nc(C)c([N+](=O)[O-])c2C)cc1OC | · | -1 | -36 | · | 38* | -2
Cc1nnsc1Sc1ccccn1 | · | -1 | 1 | · | · | 8
CCOc1ccccc1N(C(=O)CNC(=O)c1ccco1)C(C(=O)NC1CCCC1)c1cccnc1 (centres undefined) | 0 | · | 77* | 1 | -2 | ·
Cc1cccc(-c2noc(-c3csc([C@@H]4C[C@H](O)[C@@H](CO)O4)n3)n2)c1 | -6 | 1 | -109 | -13 | 46* | ·
C=CCC[C@H](Cc1ccc(F)cc1)C(=O)O[C@H](CNC(=O)[C@@H](CC=C)CC(=O)N(CCO)Cc1ccccc1)c1ccccc1 | -1 | -1 | 129* | -2 | -11 | -7
COc1ccc(N=Nc2cc(OC)c(N)cc2OC)cc1 | -1 | -5 | 21 | 51* | 2 | -4
CC(C)NC(=O)NCC[C@H]1CC[C@@H](NC(=O)c2ccc(F)cc2)[C@@H](CO)O1 | 1 | 0 | 5[16.7 µM] | -2 | · | ·
O=C(Nc1ccc(F)cc1F)c1csc(-c2cccs2)n1 | · | -4 | -35 | · | 35* | 45
O=C(Nc1nc(-c2nc3ccccc3s2)cs1)C1CC1 | -8 | 3 | -370 | 30 | 49* | ·
CC(=O)c1ccc2oc3ccccc3c(=O)c2c1 | -1 | -2 | -43 | 44* | 11 | 80*
CCCCCN=C(C)c1c(O)c2ccccc2oc1=O | 2 | · | · | 58* | -1 | 64
CCN(CC)S(=O)(=O)c1cccc(S(=O)(=O)N2CCCCC2)c1 | -1 | 0 | · | -1 | · | 8
C[C@@H]1CCCCO[C@@H](CN(C)Cc2ccc(C(F)(F)F)cc2)[C@H](C)CN([C@@H](C)CO)C(=O)c2cc(NS(=O)(=O)c3cccs3)ccc2O1 | 0 | -3 | 9[16.7 µM] | 9 | · | ·
CN(C)CCCNC(=O)C[C@@H]1CC[C@H](NS(=O)(=O)c2ccc(F)cc2)[C@@H](CO)O1 | 41 | -1 | -9[16.7 µM] | -1 | · | ·
Cc1ccc(N2NC(C)(c3cccs3)NC2=S)cc1 (centres undefined) | · | · | -10 | · | 12 | 92*
O=C(C[C@@H]1CC[C@H]2[C@@H](COC[C@H](O)CN2C(=O)c2cccnc2)O1)NCc1ccc(-c2ccccc2)cc1 | 1 | -1 | · | 0 | · | ·
C[C@@H]1CN([C@@H](C)CO)C(=O)c2cc(C3=CCCC3)cnc2O[C@@H]1CN(C)Cc1ccc(C(=O)O)cc1 | -4 | 1 | 60*[16.7 µM] | -5 | · | ·
Cc1ccccc1S(=O)(=O)N1C[C@@H](O)COC[C@H]2O[C@H](CC(=O)O)CC[C@@H]21 | 0 | 0 | -9[16.7 µM] | -3 | · | ·
O=C(C[C@@H]1CC[C@H](NS(=O)(=O)c2ccccc2F)[C@H](CO)O1)NCCCN1CCOCC1 | -1 | -1 | 1[16.7 µM] | -1 | · | ·
SMILES | Cneo AK release | ERAP1 HTS inh | HIV Env fusion | esBAF inh | Wnt bcat act | MITF act
CC(=O)c1ccccc1NC(=O)COC(=O)c1c(C)nn(-c2ccccc2)c1C | 0 | 0 | -7 | 33 | 42* | 29
CC(C)NC(=O)Nc1ccc2c(c1)C(=O)N([C@H](C)CO)C[C@H](C)[C@@H](CN(C)C(=O)Nc1ccc(C(F)(F)F)cc1)OCCCC[C@H](C)O2 | -2 | -3 | 44[16.7 µM] | -1 | · | ·
COCCn1c(SCC(=O)NC(=O)NC(C)(C)C)nc2ccccc21 | 0 | · | 123* | 4 | · | 7
Cc1ccc(C)c(OCc2cc(C(=O)N3CC[C@@H]4CCCC[C@H]4C3)no2)c1 | 2 | -3 | -11 | 54* | 17 | 22
Oc1ccc(C[C@H]2CNC(=S)N2CC2CCCN2C[C@H](Cc2ccc(O)cc2)N2C[C@H](Cc3ccccc3)N(CC3CCCCCC3)C2=S)cc1 (some centres undefined) | 5 | · | 61* | 1 | -4 | -20
Cc1ccc(S(=O)(=O)Nc2ccc(NC(=O)Nc3cccc(C(F)(F)F)c3)cc2)cc1 | · | -1 | 20 | · | -2 | -2
COc1ccccc1Nc1c2ccccc2nc2ccccc12 | 1 | -3 | 57* | 5 | -1 | -23
Cc1nc(-c2ccccc2)cc(-c2ccccc2)n1 | 3 | -6 | 6 | 4 | -3 | 5
COc1cccc(S(=O)(=O)Nc2ccc3c(c2)[C@H]2C[C@H](CC(=O)NCCc4ccccc4)O[C@@H](CO)[C@H]2O3)c1 | 0 | -1 | 33[16.7 µM] | 16 | · | ·
O=C(CCNC(=O)c1ccccc1Cl)NCCC1=CCCCC1 | 1 | -2 | 58* | 11 | -1 | 26
Cc1cc(NC(=O)c2cccnc2Cl)ccc1NC(=O)c1cc2ccccc2o1 | 0 | -3 | 11 | 6 | -1 | 0
COc1ccc(OC)c2c1C(=O)c1ccccc1C2=O | · | · | -99 | · | 9 | ·
CC1CCc2nc(NC(=O)c3ccco3)sc2C1 (centres undefined) | -8 | · | · | · | · | -31
O=c1/c(=C/c2ccc(O)c([N+](=O)[O-])c2)sc2nc3ccccc3n12 | · | -1 | 1 | · | 15 | 10
CCOC(=O)CSc1nc2cc3c(cc2cc1C#N)OCO3 | 0 | · | -381 | · | · | 90*
CCC/C=C(\CCC)C(NS(=O)(=O)c1cccc2cccnc12)c1ccc(C(=O)OC)cc1 (centres undefined) | · | 6 | 90* | · | -2 | ·
O=C(Nc1ccc(Cl)cc1)N[C@@H]1CC[C@@H](CCn2cc(Cc3ccccc3)nn2)O[C@H]1CO | -6 | 1 | 17[16.7 µM] | 7 | · | ·
CC(=O)Nc1cccc(NC(=O)c2ccc(C)c([N+](=O)[O-])c2)c1 | · | 5 | -6 | 16 | 58* | 28
Cn1ccnc1SCC(=O)c1ccc2ccccc2c1 | · | 2 | -39 | · | 50* | 88*
O=[N+]([O-])c1ccc(C(O)CN2CCOCC2)cc1 (centres undefined) | -1 | -3 | 0 | -6 | -3 | -6
C[C@H](CO)N1C[C@H](C)[C@H](CN(C)CC2CCCCC2)Oc2c(NS(=O)(=O)c3ccc(Cl)cc3)cccc2C1=O | 1 | -1 | -51[16.7 µM] | -9 | · | ·
Cc1ccc(NC(=O)c2cc(-c3cc(Cl)ccc3C)n[nH]2)cc1NS(C)(=O)=O | -2 | 9 | 65* | 5 | -2 | ·
COc1ccc(-c2cc(-c3cc(C)ccc3O)[nH]n2)cc1 | · | -3 | -10 | · | -8 | 30
C=CCc1ccccc1OCC(=O)O | · | · | 12 | · | 34* | -11
